From ChEMBL document CHEMBL4118126, “An orally available, brain-penetrant CAMKK2 inhibitor reduces food intake in rodent model” (Bioorg Med Chem Lett, 2018)
Values after ≈ are worked out from the molar mass of the structure shown.

What was measured:
[1] = target: Calcium/calmodulin-dependent protein kinase kinase 2 (Homo sapiens, UniProt Q96RR4); assay: Inhibition of full-length human GST-tagged CAMKK2 using 5FAM-AKPKGNKDYHLQTCCGSLAYRRR-amide as substrate preincubated for 30 mins followed by substrate addition measured after 120 mins by fluorescence polarization assay
Sequence of Calcium/calmodulin-dependent protein kinase kinase 2 (Homo sapiens, UniProt Q96RR4) (Q96RR4 whole entry): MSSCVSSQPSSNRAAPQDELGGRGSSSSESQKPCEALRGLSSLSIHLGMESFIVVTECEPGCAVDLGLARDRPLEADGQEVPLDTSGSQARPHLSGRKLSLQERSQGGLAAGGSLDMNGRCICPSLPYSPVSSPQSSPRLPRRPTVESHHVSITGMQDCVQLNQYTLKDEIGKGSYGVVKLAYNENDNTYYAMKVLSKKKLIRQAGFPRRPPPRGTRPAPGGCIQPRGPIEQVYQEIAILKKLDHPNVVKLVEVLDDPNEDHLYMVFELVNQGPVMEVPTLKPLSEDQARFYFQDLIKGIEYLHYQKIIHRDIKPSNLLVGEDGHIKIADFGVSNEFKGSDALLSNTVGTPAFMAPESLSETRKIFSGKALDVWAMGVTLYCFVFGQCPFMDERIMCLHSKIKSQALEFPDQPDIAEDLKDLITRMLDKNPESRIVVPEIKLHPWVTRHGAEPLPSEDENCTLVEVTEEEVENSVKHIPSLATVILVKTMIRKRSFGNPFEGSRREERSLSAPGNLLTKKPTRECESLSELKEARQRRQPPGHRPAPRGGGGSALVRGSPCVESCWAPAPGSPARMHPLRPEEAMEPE

[2] = target: Calcium/calmodulin-dependent protein kinase kinase 2 (Mus musculus, UniProt Q8C078); assay: Inhibition of CAMKK2 in mouse N39 cells assessed as decrease in AMPKalpha phosphorylation at T172 preincubated for 80 mins followed by […] addition by ELISA; format: cell-based
Sequence of Calcium/calmodulin-dependent protein kinase kinase 2 (Mus musculus, UniProt Q8C078) (Q8C078 whole entry): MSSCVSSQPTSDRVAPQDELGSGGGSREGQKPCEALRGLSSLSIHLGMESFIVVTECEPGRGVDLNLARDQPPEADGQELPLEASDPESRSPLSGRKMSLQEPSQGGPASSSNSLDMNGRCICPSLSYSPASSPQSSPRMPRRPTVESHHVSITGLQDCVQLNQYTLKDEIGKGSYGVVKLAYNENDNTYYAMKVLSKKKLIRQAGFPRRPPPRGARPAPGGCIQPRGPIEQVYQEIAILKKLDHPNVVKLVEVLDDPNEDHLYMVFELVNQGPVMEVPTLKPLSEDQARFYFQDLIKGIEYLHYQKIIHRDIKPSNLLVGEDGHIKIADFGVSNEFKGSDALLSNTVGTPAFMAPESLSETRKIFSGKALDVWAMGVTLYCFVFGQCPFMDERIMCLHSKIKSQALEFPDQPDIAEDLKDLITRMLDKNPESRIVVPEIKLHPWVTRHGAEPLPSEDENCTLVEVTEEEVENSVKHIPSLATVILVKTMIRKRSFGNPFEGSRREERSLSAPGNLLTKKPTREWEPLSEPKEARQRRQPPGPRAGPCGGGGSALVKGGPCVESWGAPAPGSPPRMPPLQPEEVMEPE
Outline: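 Mouse N39 cells seeded ~1000 cells/well, cultured overnight at 37°C, 5% CO2, then exposed to compound in DMSO for 80 min before ionomycin stimulation ([…] as added). Cells were lysed in extraction buffer for 30 min on ice, then diluted into ice-cold lysis buffer containing protease and phosphatase inhibitors for MSD read-out.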

[3] = Solubility of the compound in pH 7.4 phosphate buffer saline after 1 hr by chemiluminescence nitrogen detection method; format: physicochemical; details: phosphate buffered saline
Outline: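 Kinetic solubility: 10 mM DMSO stock diluted 1:20 into 10 mM phosphate-buffered saline pH 7.4, equilibrated 1 h at RT, filtered, and filtrate quantified by calibrated flow-injection chemiluminescent nitrogen detection.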

[4] = target: Mitogen-activated protein kinase 8 (Homo sapiens, UniProt P45983); assay: Inhibition of JNK1 (unknown origin)
Sequence of Mitogen-activated protein kinase 8 (P45983 whole entry): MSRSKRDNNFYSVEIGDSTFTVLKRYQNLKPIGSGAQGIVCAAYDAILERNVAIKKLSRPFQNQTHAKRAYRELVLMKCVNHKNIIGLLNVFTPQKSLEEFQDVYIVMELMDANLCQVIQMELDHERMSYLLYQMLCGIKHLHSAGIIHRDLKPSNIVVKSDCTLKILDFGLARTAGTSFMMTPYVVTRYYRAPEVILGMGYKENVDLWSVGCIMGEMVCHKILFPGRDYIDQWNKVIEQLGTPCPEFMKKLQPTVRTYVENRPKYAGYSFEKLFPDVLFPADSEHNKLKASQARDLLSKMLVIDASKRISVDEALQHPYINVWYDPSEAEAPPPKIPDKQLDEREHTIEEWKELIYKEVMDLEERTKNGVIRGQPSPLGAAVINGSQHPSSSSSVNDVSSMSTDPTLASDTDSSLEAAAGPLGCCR

[5] = target: T1, Inhibitor of nuclear factor kappa-B kinase subunit alpha (Homo sapiens, UniProt O15111); assay: Inhibition of IKK1 (unknown origin)
T1 sequence (O15111 whole entry): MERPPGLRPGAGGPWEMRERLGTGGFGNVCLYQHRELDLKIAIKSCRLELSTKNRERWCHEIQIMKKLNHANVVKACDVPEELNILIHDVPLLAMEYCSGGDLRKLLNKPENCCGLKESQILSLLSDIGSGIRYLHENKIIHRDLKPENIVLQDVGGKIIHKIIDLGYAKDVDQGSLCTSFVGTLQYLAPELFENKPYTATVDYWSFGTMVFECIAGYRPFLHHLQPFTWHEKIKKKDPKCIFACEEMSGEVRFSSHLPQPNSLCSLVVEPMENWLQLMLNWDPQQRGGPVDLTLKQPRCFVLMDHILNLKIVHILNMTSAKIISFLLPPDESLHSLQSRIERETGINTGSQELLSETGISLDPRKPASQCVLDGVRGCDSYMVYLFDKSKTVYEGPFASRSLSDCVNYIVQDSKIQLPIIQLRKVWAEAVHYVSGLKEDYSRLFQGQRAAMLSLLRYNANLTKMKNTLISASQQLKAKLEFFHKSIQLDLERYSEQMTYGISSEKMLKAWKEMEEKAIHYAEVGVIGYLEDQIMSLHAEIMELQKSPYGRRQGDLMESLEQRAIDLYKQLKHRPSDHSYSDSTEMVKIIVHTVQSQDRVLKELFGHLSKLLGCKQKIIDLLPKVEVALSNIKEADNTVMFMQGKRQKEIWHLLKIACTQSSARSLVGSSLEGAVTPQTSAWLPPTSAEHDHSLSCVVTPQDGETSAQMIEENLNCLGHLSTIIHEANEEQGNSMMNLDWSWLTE

Insulin receptor = Insulin receptor (Homo sapiens, UniProt P06213); assay: Inhibition of INSR (unknown origin)
Sequence of Insulin receptor (P06213 28-758 limits assumed): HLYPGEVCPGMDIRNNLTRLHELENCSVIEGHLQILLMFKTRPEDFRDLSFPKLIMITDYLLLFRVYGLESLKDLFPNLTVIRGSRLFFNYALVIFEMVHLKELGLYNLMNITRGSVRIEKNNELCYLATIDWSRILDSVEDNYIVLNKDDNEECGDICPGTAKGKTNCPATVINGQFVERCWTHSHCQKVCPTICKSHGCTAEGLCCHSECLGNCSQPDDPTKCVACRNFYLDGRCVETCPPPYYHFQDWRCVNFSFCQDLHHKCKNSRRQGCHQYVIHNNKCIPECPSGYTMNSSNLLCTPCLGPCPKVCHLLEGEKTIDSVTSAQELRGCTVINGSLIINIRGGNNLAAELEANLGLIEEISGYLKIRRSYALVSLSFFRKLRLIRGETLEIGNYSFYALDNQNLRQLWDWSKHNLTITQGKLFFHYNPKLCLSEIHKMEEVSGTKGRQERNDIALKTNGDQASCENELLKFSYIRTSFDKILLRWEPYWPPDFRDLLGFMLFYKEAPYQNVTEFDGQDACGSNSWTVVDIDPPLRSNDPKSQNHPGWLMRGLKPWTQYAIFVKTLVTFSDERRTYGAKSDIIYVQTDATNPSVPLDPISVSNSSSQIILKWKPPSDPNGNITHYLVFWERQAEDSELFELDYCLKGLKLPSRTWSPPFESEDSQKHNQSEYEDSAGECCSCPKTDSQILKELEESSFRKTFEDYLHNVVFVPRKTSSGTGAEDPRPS
Sequence of Insulin receptor (P06213 763-1382 limits assumed): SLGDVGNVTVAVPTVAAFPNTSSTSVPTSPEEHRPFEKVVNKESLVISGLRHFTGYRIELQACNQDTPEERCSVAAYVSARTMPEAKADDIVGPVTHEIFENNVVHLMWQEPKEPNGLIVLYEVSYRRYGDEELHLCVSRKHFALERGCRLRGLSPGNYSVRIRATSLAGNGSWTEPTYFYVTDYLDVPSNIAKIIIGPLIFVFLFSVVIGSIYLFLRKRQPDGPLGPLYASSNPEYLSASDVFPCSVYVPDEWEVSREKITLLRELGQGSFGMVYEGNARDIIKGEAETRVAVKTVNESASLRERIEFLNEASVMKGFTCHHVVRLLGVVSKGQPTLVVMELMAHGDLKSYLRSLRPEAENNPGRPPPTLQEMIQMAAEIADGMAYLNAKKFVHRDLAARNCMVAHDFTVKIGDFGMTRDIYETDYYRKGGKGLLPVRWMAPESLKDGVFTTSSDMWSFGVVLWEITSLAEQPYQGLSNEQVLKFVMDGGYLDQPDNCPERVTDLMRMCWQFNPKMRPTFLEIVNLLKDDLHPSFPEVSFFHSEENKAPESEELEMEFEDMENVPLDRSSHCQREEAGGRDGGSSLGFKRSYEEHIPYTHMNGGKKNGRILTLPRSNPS

Aurora kinase A = target: T2, Aurora kinase A (Homo sapiens, UniProt O14965); assay: Inhibition of aurora A (unknown origin)
T2 sequence (O14965 whole entry): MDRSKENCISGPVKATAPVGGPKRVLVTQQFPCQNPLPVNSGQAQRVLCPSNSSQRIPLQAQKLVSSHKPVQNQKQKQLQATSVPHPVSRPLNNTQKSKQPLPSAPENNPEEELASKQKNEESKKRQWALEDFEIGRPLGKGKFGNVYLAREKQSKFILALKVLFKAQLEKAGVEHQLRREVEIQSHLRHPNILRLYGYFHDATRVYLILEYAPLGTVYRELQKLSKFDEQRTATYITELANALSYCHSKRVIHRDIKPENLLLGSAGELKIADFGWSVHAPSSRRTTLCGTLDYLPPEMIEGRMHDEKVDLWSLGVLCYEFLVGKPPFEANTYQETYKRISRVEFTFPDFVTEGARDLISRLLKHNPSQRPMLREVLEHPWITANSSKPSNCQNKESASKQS

[6] = target: T3, Discoidin domain-containing receptor 2 (Homo sapiens, UniProt Q16832); assay: Inhibition of DDR2 (unknown origin)
T3 sequence (Q16832 whole entry): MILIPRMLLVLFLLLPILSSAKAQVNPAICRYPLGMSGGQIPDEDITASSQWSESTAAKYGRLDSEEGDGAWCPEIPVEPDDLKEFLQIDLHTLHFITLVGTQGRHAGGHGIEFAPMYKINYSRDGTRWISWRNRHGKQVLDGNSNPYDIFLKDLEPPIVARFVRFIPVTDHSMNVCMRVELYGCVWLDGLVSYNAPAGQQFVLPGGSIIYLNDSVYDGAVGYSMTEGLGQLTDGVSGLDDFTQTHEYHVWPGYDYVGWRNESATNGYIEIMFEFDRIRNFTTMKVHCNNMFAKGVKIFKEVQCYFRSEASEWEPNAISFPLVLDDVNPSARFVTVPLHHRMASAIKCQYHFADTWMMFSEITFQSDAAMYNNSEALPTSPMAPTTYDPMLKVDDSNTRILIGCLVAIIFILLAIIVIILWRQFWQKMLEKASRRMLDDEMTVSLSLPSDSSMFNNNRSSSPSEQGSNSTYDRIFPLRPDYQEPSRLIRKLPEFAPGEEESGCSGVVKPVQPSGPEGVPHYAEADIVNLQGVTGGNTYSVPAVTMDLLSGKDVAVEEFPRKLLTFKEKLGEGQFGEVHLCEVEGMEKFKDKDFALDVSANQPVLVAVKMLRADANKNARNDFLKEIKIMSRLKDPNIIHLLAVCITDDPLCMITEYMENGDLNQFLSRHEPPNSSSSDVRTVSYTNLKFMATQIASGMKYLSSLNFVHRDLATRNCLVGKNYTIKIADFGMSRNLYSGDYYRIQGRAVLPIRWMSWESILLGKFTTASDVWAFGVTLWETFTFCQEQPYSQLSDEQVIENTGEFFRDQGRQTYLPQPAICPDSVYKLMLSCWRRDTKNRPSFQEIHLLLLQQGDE

[7] = Cmax in CD rat at 30 mg/kg, po; format: ADME, organism-based; parameters: dose 30 mg/kg, route oral; details: in vivo
[8] = Ratio of drug level in brain to plasma in CD rat at 30 mg/kg, po; format: ADME, organism-based; details: read-out: BPR
Rattus norvegicus [9] = assay: Inhibition of ghrelin-induced food intake in Sprague-Dawley rat at 30 mg/kg, po administered 1 hr followed by ghrelin addition measured for 4 hrs relative to control; format: functional
Rattus norvegicus [10] = assay: Reduction of food intake in Sprague-Dawley rat at 30 mg/kg, po administered 1 hr measured for 4 hrs; format: ADME, organism-based; details: in vivo
[11] = Cmax in CD rat at 10 mg/kg, po; format: ADME, organism-based; parameters: dose 10 mg/kg, route oral; details: in vivo
[12] = Ratio of drug level in brain to plasma in CD rat at 10 mg/kg, po; format: ADME, organism-based; details: read-out: BPR

Cc1cc(OCCN2CCOCC2)ccc1-c1cc2c(-c3ccc(C#N)cc3)ccnc2[nH]1
IC50 [1]: 100 to 251 nM
IC50 [2]: 7940 nM
solubility at 1 h [3]: 9 µM (≈ 3.95 µg/mL)
IC50 [4]: 20000 nM
IC50 [5]: > 31600 nM
IC50 (Insulin receptor; read-out: IC50): > 10000 nM
IC50 (Insulin receptor; read-out: pIC50 (converted)): > 10000 nM
IC50 (Aurora kinase A): > 10000 nM
IC50 [6]: > 10000 nM

Cc1cc(OCCN2CCOCC2)ccc1-c1cc2c(-c3ccc(C#N)c(C(C)C)c3)ccnc2[nH]1
IC50 [1]: 6.31 nM
IC50 [2]: 501 nM
solubility at 1 h [3]: < 1 µM
IC50 [4]: > 10000 nM
IC50 [5]: > 25100 nM
IC50 (Insulin receptor; read-out: IC50): > 10000 nM
IC50 (Insulin receptor; read-out: pIC50 (converted)): > 10000 nM
IC50 (Aurora kinase A): > 10000 nM
IC50 [6]: > 10000 nM
Cmax [7]: 964 ng/mL
Kp [8]: 0.9
inhibition in vivo at 30 mg/kg (Rattus norvegicus [9]): 40%
Activity (Rattus norvegicus [10]): Non-Toxic

Cc1cc(OCCN2CCOCC2)ccc1-c1cc2c(-c3ccc(C(N)=O)c(C(C)C)c3)ccnc2[nH]1
IC50 [1]: 0.794 to 7.94 nM
IC50 [2]: 63.1 nM
solubility at 1 h [3]: 4 µM (≈ 1.99 µg/mL)
IC50 [4]: 2000 nM
IC50 [5]: 2510 nM
IC50 (Insulin receptor; read-out: pIC50 (converted)): 398 nM
Cmax [7]: 374 ng/mL
Kp [8]: 0.6

Cc1ccc(CN2CCOCC2)cc1-c1cc2c(-c3ccc(C#N)cc3)ccnc2[nH]1
IC50 [1]: 79.4 to 398 nM
IC50 [2]: 2510 nM
solubility at 1 h [3]: 2 µM (≈ 0.817 µg/mL)
IC50 [4]: > 10000 nM
IC50 [5]: > 25100 nM
IC50 (Insulin receptor; read-out: IC50): > 10000 nM
IC50 (Insulin receptor; read-out: pIC50 (converted)): > 10000 nM
IC50 (Aurora kinase A): > 10000 nM
IC50 [6]: > 10000 nM

COc1ccccc1-c1cc2c(-c3ccc(C(N)=O)c(C4CCCC4)c3)ccnc2[nH]1
IC50 [1]: 2 nM
IC50 [2]: 100 nM
solubility at 1 h [3]: 7 µM (≈ 2.88 µg/mL)
IC50 [4]: 2000 nM
IC50 [5]: 2510 nM
IC50 (Insulin receptor; read-out: pIC50 (converted)): 794 nM
Cmax [11]: 35 ng/mL
Kp [12]: 3.2

Cc1ccc(CN2CCOCC2)cc1-c1cc2c(-c3ccc(C#N)c(C(C)C)c3)ccnc2[nH]1
IC50 [1]: 12.6 nM
IC50 [2]: 398 nM
solubility at 1 h [3]: 1 µM (≈ 0.451 µg/mL)
IC50 [4]: 7940 nM
IC50 [5]: 2510 nM
IC50 (Insulin receptor; read-out: IC50): > 10000 nM
IC50 (Insulin receptor; read-out: pIC50 (converted)): > 10000 nM
IC50 (Aurora kinase A): > 10000 nM
IC50 [6]: > 10000 nM
Cmax [7]: 127 ng/mL
Kp [8]: 0.6
